Target: Muscarinic acetylcholine receptor M4 (Homo sapiens) (UniProt P08173)
Experiment: compounds altering M4/GIRK thallium flux, either direction, primary screen, M4 allosteric agonist project, cell-based, HEK293 M4/GIRK, BTC-AM (AID 625;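 active = fluorescence slope after compound addition differing from the mean of all tested samples at 99.7% confidence, mostly higher but some lower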;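 also: thallium influx through GIRK channels coupled to M4 in HEK293 cells with BTC-AM dye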)
Settings: at 10 µM, actives lie on both sides
Summary of the method: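 assay system = HEK293 cells with M4 receptor and GIRK channels | medium = pH 7.3 thallium assay buffer | doses = 10 µM final, single point | timing = cells overnight at 37 °C, BTC-AM loading 1 h, reads 2 min total | signal = BTC-AM fluorescence, 1 Hz kinetic reads | read-out = post-addition slope, 15–24 s, of baseline-normalized fluorescence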

Sequence of Muscarinic acetylcholine receptor M4 (Homo sapiens) (P08173 whole entry, looked up): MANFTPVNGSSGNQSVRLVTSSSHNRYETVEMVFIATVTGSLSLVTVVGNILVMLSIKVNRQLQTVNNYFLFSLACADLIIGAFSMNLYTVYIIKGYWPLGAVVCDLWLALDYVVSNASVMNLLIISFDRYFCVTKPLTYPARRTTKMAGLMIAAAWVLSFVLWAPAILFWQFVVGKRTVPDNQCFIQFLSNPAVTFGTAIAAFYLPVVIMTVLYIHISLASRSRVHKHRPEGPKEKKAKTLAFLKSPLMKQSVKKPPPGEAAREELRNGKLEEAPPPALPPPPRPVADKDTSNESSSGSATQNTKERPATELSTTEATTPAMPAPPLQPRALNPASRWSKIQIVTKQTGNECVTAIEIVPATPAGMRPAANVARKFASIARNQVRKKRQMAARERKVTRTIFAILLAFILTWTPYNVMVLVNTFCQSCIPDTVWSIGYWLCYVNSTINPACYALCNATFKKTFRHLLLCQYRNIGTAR

Fluorescence slope, inactive:
CCN(CC)S(=O)(=O)N1CCC(C(=O)NCC2COc3ccccc3O2)CC1 (centres undefined) 0.00755
Cc1cc(NC(=O)Cn2cnc3c2c(=O)n(C)c(=O)n3C)n(-c2ccccc2)n1 0.00675
O=C(CSc1nnc(Cn2cnc3ccccc32)o1)c1ccccc1 0.00662
O=C(c1nc2n(n1)C(c1ccc(Cl)cc1)C=C(c1ccccc1)N2)N1CCOCC1 (centres undefined) 0.00624
N#Cc1cc2sc3nnc(-c4ccncc4)n3c2cc1C#N 0.0043
COC(=O)C(C)Oc1ccc2c3c(c(=O)oc2c1)CCCCC3 (centres undefined) 0.00349
COc1cccc(-c2cc(C(=O)Nc3cc(C)n(Cc4ccc(Cl)cc4)n3)no2)c1 0.0105
CCn1ncc(C2=NOC(C(=O)NCc3ccc(Cl)cc3)C2)c1C (centres undefined) 0.0055
CCOC(=O)N1CCN(C(=O)CN(C)S(=O)(=O)c2ccc(OC)c(OC)c2)CC1 0.00404

Tested on: not listed separately
Experiment: inhibitors of Sendai virus-induced IRF3 signaling, primary screen, TLR/RLR signaling modifier project, cell-based, Sendai virus stimulus, luciferase, 10K MLSCN set (AID 602276);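 also: firefly luciferase from ISG56 promoter only with Renilla not read in this screen; 0% = Sendai virus plus DMSO and 100% = medium plus DMSO without virus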
Settings: HEK293 RL24 IRF3 luciferase reporter, at 10 µM, hits give high values

inhibition, inactive:
Cc1ccc(S(=O)(=O)N2CCOCC2)cc1C(=O)Nc1ccc(-c2cn3ccsc3n2)cc1 -3.48%
Cc1ccc(S(=O)(=O)NCCc2ccncc2)cc1 7.81%
O=C(NCc1ccco1)C1Cc2ccccc2CN1S(=O)(=O)c1ccccc1F (centres undefined) 6.51%
Cc1ccccc1NC(=O)c1c(F)c(F)c(F)c(F)c1F 12.8%
CC(C(=O)N1CC2(C)CC1CC(C)(C)C2)N1C(=O)c2ccccc2C1=O (centres undefined) 20.7%
O=c1c2c3nc4ccccc4nc3n(CC3CCCO3)c2ncn1CCc1ccccc1 (centres undefined) 12.8%
COC(=O)C1=C(C)NC(=O)C1(NC(=O)c1cccnc1)C(F)(F)F (centres undefined) -31.4%
CCCn1c2ccccc2c2nnc(SCC(=O)OCC)nc21 17.9%
O=C(Nc1ccc(Cl)cc1C(=O)Nc1ccncc1)c1ccco1 18.3%
COCCOC(=O)C1=C(C)N=c2s/c(=C\c3cccs3)c(=O)n2C1c1cccs1 (centres undefined) -5.37%
Cc1cc2ncc(C(=O)Nc3ccccc3)c(C)n2n1 1.55%
Cn1c(SC/C=C/c2ccccc2)nnc1-c1cnccn1 -12.1%
CCn1c(=O)n(CC(=O)Nc2cc(OC)ccc2OC)c(=O)c2ccccc21 24.5%
CCOC(=O)COc1ccc(S(=O)(=O)N2CCc3ccccc3C2)cc1 19.6%
COc1cc(-c2c(C#N)c(N)nc3c2CCCC3)cc(OC)c1OC 20%
O=C(OCc1cccs1)c1ccccc1NS(=O)(=O)c1ccc2c(c1)OCCO2 3.25%
O=C1NCCCc2c1no[n+]2[O-] -17.2%
CCOC(=O)c1cc2oc(C)cc2n1CC(=O)OC1CCCCC1 1.83%
Cc1cccc(-n2ncc(C#N)c2N)c1 18%
CC(=O)c1cc(-c2ccccc2)n(CC(=O)N2CCC(N3CCCCC3)CC2)c1C 14.8%
CN(C)S(=O)(=O)c1ccc(S(=O)(=O)Nc2ccc3c(c2)oc2ccccc23)cc1 -8.93%
CCCCOC(=O)CSc1nc2c(cc1C#N)C(=O)CC(C)(C)C2 -23.7%
Cc1ccc(S(=O)(=O)Cc2ccc(C(=O)NCCCN3CCN(C)CC3)o2)cc1 14.1%
Cc1onc(-c2c(Cl)cccc2Cl)c1C(=O)NCCCN1CCOCC1 9.5%
O=C(O)C1C2C=CC(O2)C1C(=O)NCc1ccc(Cl)cc1 (centres undefined) 11.9%
CC(C)OC(=O)CSc1nnnn1-c1ccc2c(c1)OCCO2 -0.252%
CCOC(=O)Cc1nn2c(=O)cc(C)nc2s1 2.1%
O=C(CSc1ncnc2sc3c(c12)CCCCC3)NCc1ccco1 17.7%
CCCn1c(SCC(=O)Nc2cc(C)on2)nc2c1c(=O)n(C)c(=O)n2C -5.89%
O=C(CSc1ncnc2ccccc12)N1CCN(c2ccccc2)CC1 1.94%
Nc1ncnc2nc(SCCN3CCCCC3)[nH]c12 17.8%
CCN(CC)S(=O)(=O)N1CCC(C(=O)NCC2COc3ccccc3O2)CC1 (centres undefined) -4.12%
Cc1cc(NC(=O)Cn2cnc3c2c(=O)n(C)c(=O)n3C)n(-c2ccccc2)n1 13.4%
O=C(CSc1nnc(Cn2cnc3ccccc32)o1)c1ccccc1 7.52%
O=C(c1nc2n(n1)C(c1ccc(Cl)cc1)C=C(c1ccccc1)N2)N1CCOCC1 (centres undefined) 9.43%
N#Cc1cc2sc3nnc(-c4ccncc4)n3c2cc1C#N 5.55%
COC(=O)C(C)Oc1ccc2c3c(c(=O)oc2c1)CCCCC3 (centres undefined) 9.54%
COc1cccc(-c2cc(C(=O)Nc3cc(C)n(Cc4ccc(Cl)cc4)n3)no2)c1 18.7%
CCn1ncc(C2=NOC(C(=O)NCc3ccc(Cl)cc3)C2)c1C (centres undefined) 2.33%
CCOC(=O)N1CCN(C(=O)CN(C)S(=O)(=O)c2ccc(OC)c(OC)c2)CC1 16.2%
